Time to onset, Rating and Time to offset data for 3 compounds are collected here from ChEMBL document CHEMBL1126735, “Synthesis and biological evaluation of antiplatelet 2-aminochromones” (J Med Chem, 1993).

Assay type in all cases: functional, Canis lupus familiaris
Assay [1] relates to Canis familiaris. In words: Time interval between the start of treatment and the first change in the CFR pattern of blood flow in the stenosed coronary artery at iv dose of 100 ug/kg +10 ug/kg/min (n=3). The method, boiled down:
(§1)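 Stenosed circumflex coronary artery in pentobarbital-anesthetized open-chest mongrel dogs (10-15 kg), drug iv in saline (mesylate/bismesylate salt), bolus followed by constant infusion. Onset measured as the time from the start of drug treatment to the first change in the cyclic flow reduction pattern of coronary blood flow. Mean ± SEM.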

In assay [2] the test system is Canis familiaris. In words: In vivo inhibitory effect on Cyclical flow reductions (CFR) induced by intracoronary platelet aggregation in stenosed Canine coronary arteries at iv dose of 100 ug/kg +10 ug/kg/min (n=3). In a few lines: (§2)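 Adult mongrel dogs (10-15 kg, either sex), sodium pentobarbital anesthesia (30 mg/kg iv), positive-pressure ventilation. Aortic pressure via femoral artery catheter. Drug given iv via femoral vein in saline as mesylate/bismesylate salt, bolus then constant infusion. Values mean ± SEM.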

For assay [3], the system named is Canis familiaris. In words: Time interval between the end of treatment and restoration of the CFR pattern of blood flow to control levels at iv dose of 100 ug/kg +10 ug/kg/min (n=3). The method, boiled down: (§3)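 Anesthetized open-chest mongrel dogs (10-15 kg) with partially obstructed circumflex coronary artery; iv bolus plus constant infusion of drug in saline as mesylate/bismesylate salt. Duration scored as the time from the end of drug treatment until the cyclic flow reduction pattern returns to control levels. Mean ± SEM.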

Assay [4] concerns Canis familiaris. The experiment in a line: In vivo inhibitory effect on Cyclical flow reductions (CFR) induced by intracoronary platelet aggregation in stenosed Canine coronary arteries at iv dose of 300 ug/kg +30 ug/kg/min (n=3). The method, boiled down:
as §2

For assay [5], the system named is Canis familiaris. In words: Time interval between the start of treatment and the first change in the CFR pattern of blood flow in the stenosed coronary artery at iv dose of 300 ug/kg +30 ug/kg/min (n=3). The method, boiled down: as §1
Assay [6] relates to Canis familiaris. In words: Time interval between the end of treatment and restoration of the CFR pattern of blood flow to control levels at iv dose of 300 ug/kg +30 ug/kg/min (n=4). The method, boiled down: as §3
The test system of assay [7] is Canis familiaris. In words: Time interval between the start of treatment and the first change in the CFR pattern of blood flow in the stenosed coronary artery at iv dose of 300 ug/kg +30 ug/kg/min (n=4). The method, boiled down: as §1
For assay [8], the system named is Canis familiaris. The experiment in a line: In vivo inhibitory effect on Cyclical flow reductions (CFR) induced by intracoronary platelet aggregation in stenosed Canine coronary arteries at iv dose of 100 ug/kg +10 ug/kg/min (n=10). In a few lines: as §2
Assay [9] deals with Canis familiaris. The experiment in a line: Time interval between the start of treatment and the first change in the CFR pattern of blood flow in the stenosed coronary artery at iv dose of 1000 ug/kg +100 ug/kg/min (n=4). In a few lines: as §1
Assay [10] concerns Canis familiaris. The experiment in a line: In vivo inhibitory effect on Cyclical flow reductions (CFR) induced by intracoronary platelet aggregation in stenosed Canine coronary arteries at iv dose of 30 ug/kg +3 ug/kg/min (n=4). In a few lines:
as §2

Assay [11] relates to Canis familiaris. In words: Time interval between the end of treatment and restoration of the CFR pattern of blood flow to control levels at iv dose of 100 ug/kg +10 ug/kg/min (n=10). In a few lines:
as §3

For assay [12], the system named is Canis familiaris. The experiment in a line: Time interval between the start of treatment and the first change in the CFR pattern of blood flow in the stenosed coronary artery at iv dose of 100 ug/kg +10 ug/kg/min (n=10). The method, boiled down:
as §1

Assay [13] deals with Canis familiaris. The experiment in a line: In vivo inhibitory effect on Cyclical flow reductions (CFR) induced by intracoronary platelet aggregation in stenosed Canine coronary arteries at iv dose of 300 ug/kg +30 ug/kg/min (n=4). The method, boiled down: as §2
Assay [14] concerns Canis familiaris. The experiment in a line: Time interval between the end of treatment and restoration of the CFR pattern of blood flow to control levels at iv dose of 1000 ug/kg +100 ug/kg/min (n=4). The method, boiled down: as §3
Assay [15] concerns Canis familiaris. In words: In vivo inhibitory effect on Cyclical flow reductions (CFR) induced by intracoronary platelet aggregation in stenosed Canine coronary arteries at iv dose of 1000 ug/kg +100 ug/kg/min (n=4). The method, boiled down: as §2
Assay [16] deals with Canis familiaris. In words: Time interval between the start of treatment and the first change in the CFR pattern of blood flow in the stenosed coronary artery at iv dose of 300 ug/kg +30 ug/kg/min (n=2-4). The method, boiled down: as §1
Assay [17] relates to Canis familiaris. The experiment in a line: In vivo inhibitory effect on Cyclical flow reductions (CFR) induced by intracoronary platelet aggregation in stenosed Canine coronary arteries at iv dose of 300 ug/kg +30 ug/kg/min (n=2-4). In a few lines:
as §2

On to `Cc1c(OCCN2CCSCC2)ccc2c(=O)cc(N3CCOCC3)oc12`, for which the Time to onset with Canis familiaris [1] stood at 17 min; in the assay with Canis familiaris [5], 9 min. Further, the Rating in the assay on Canis familiaris [2] amounted to 2; with Canis familiaris [4], 2.3. In addition, the Time to offset in the assay on Canis familiaris [3] is on record as 5.3 min; with Canis familiaris [6], 12 min.
Turning to `Cc1c(OCCN2CCN(C)CC2)ccc2c(=O)cc(N3CCOCC3)oc12`, the Time to onset came to 1 min in the assay with Canis familiaris [7], 1 min with Canis familiaris [9] and 5 min with Canis familiaris [12]. Besides, the Rating is recorded as 1.9 in the assay on Canis familiaris [8], 0 in the assay with Canis familiaris [10], 3 in the assay with Canis familiaris [13] and 3 in the assay on Canis familiaris [15]. Further, the Time to offset in the assay on Canis familiaris [11] came to 25 min; in the assay on Canis familiaris [6], 60 min; with Canis familiaris [14], 73 min.
For the compound `Cc1c(OCCN2CCCCC2)ccc2c(=O)cc(N3CCOCC3)oc12`, the figures for the Time to onset in the assay with Canis familiaris [9] and with Canis familiaris [16] were 7 min and 2 min, respectively. Further, the Rating with Canis familiaris [17] was determined as 1.3; in the assay with Canis familiaris [15] it was 2.5. Also, the Time to offset in the assay on Canis familiaris [6] is 67 min; with Canis familiaris [14] it was 23 min.
